Assay results gathered from unrelated publications.
Each line is one published result; the experiments were not run side by side.
Target: Mitogen-activated protein kinase 11 (MAPK11, Homo sapiens, UniProt Q15759)

Structure (SMILES)	assay	setting	endpoint	result
Cc1cc(NC(=O)c2cccc3cc(-c4cccc5[nH]nc(N)c45)ccc23)ccc1F	enzyme activity, inhibitor	0.1 µM	activity vs control	69%
CCC1(CC)NC(=O)c2c(c3ccc(Cl)c(Cl)c3n2C)C1C#N (centres unmarked)	thermal stability, DSF	10 µM	ΔTm	0.1 °C
Cn1c(=O)n(-c2ccc(C(C)(C)C#N)cc2)c2c3cc(-c4cnc5ccccc5c4)ccc3ncc21	enzyme activity, inhibitor	10 µM	remaining activity	96%
Cc1ccc(Nc2nccc(N(C)c3ccc4c(C)n(C)nc4c3)n2)cc1S(N)(=O)=O	enzyme activity, inhibitor	0.3 µM	inhibition	-6%
c1ccc(CNc2nc(N3CCOc4ccccc43)nc3c2CCCC3)cc1	target engagement in cells, inhibitor, chemoproteomics	20 mM	inhibition	-9.7%
COc1cc(Nc2cnc(C#N)c(O[C@H](C)CN(C)C)n2)ncc1-c1cnn(C)c1	enzyme activity, inhibitor, radiometric	10 µM	remaining activity	92%
CC(C)(C)c1nc(-c2cccc(NS(=O)(=O)c3c(F)cccc3F)c2F)c(-c2ccnc(N)n2)s1	enzyme activity, inhibitor, radiometric	1 µM	remaining activity	104%
CNc1cccc2cc(C(=O)Nc3ccc(C(=O)O)cc3)c(=O)[nH]c12	enzyme activity, inhibitor	10 µM	inhibition	-2.4%
NS(=O)(=O)c1cc(NC(=O)Cc2ccccc2)ccc1Oc1cccc(Cl)c1	cell-free assay, competition with immobilised ligand	1 µM	remaining binding	100%
CCN1CCC2(CC1)NC(=O)c1c(c3ccc(Cl)c(Cl)c3n1C)C2C#N (racemic)	thermal stability, DSF	10 µM	ΔTm	-0.3 °C
O=C(NCCCC1CCCCC1)c1ccc(CNC(=O)c2cnn(-c3ccccc3)c2C(F)(F)F)cc1	cell-free assay, competition with immobilised ligand	0.1 µM	remaining binding	100%
Cn1c2c(c3ccc(Cl)c(Cl)c31)C(C#N)C1(CCOCC1)NC2=O (centres unmarked)	thermal stability, DSF	10 µM	ΔTm	0.4 °C
Cc1ccc(NC(=O)c2ccc(C)c(C(F)(F)F)c2)cc1C#Cc1nn(C2CCC(O)CC2)c2ncnc(N)c12 (centres unmarked)	cell-free assay	10 µM	remaining signal	-2%
CCN(CC)CCNC(=O)c1c(C)[nH]c(/C=C2\C(=O)Nc3ccc(F)cc32)c1C	enzyme activity, inhibitor	10 µM	inhibition	3%
CCCCNc1ncc2c(-c3ccc(F)cc3)nn(C[C@H]3CC[C@H](N)CC3)c2n1	target engagement in cells, inhibitor, chemoproteomics	20 mM	inhibition	36.9%
Cn1c2c(c3ccc(Cl)c(Cl)c31)C(C#N)C1(CCCCC1)NC2=O (racemic)	thermal stability, DSF	10 µM	ΔTm	0.1 °C
C[S+]([O-])c1ccc(-c2nc(-c3ccncc3)c(-c3ccc(F)cc3)[nH]2)cc1 (centres unmarked)	cell-free assay	0.5 µM	remaining signal	68.9%
Nc1nc(Nc2ccccc2)sc1C(=O)c1c(F)cccc1F	enzyme activity, inhibitor	10 µM	remaining activity	12%
Cn1c2c(c3ccc(Cl)c(Cl)c31)C(C#N)C1(CCCC1)NC2=O (centres unmarked)	thermal stability, DSF	10 µM	ΔTm	0.9 °C

Structure (SMILES)	assay	setting	endpoint	result
CCN(CC)c1ccc(C2=NNC(=O)CC2C)cc1[N+](=O)[O-] (centres unmarked)	enzyme activity, inhibitor	10 µM	remaining activity	97%
O=C(CSc1nc2nccnc2c(=O)n1CCc1ccccc1)Nc1nccs1	enzyme activity, inhibitor	10 µM	inhibition	5%
COc1ccc2c(O[C@@H]3C[C@H]4C(=O)N[C@]5(C(=O)O)CC5/C=C\CCCCC[C@H](NC(=O)OC5CCCC5)C(=O)N4C3)cc(-c3csc(NC(=O)C(C)C)n3)nc2c1C (some centres unmarked)	cell-free assay, competition with immobilised ligand	1 µM	remaining binding	100%
CNCc1ccc(-c2cc(-c3nc(-c4ccc(S(=O)(=O)C(C)C)cc4)cnc3N)on2)cc1	enzyme activity, inhibitor	2 µM	inhibition	11%
CCCOc1ccc(OC)c(F)c1C(=O)c1ccc(C(=O)N[C@@H]2CNC[C@H]2NC(=O)c2ccc3[nH]ncc3c2)cc1	enzyme activity, inhibitor	10 µM	remaining activity	96%
COc1cc2ncnc(Nc3ccc(Oc4ccccc4)c(C)c3C)c2cc1OC	enzyme activity, inhibitor	1 µM	inhibition	6%
O=C(Nc1cnn(-c2csc(C(=O)NC3COC3)c2)c1)Nc1c(F)cccc1Cl	enzyme activity, inhibitor	5 µM	remaining activity	91.7%
O=C1NC(c2ccccn2)Sc2ccccc21 (centres unmarked)	cell-free assay, competition with immobilised ligand	1 µM	remaining binding	100%
O=C1Nc2ccc(Cl)cc2C1=Cc1cc(Cl)c(O)c(Cl)c1	cell-free assay	0.5 µM	remaining signal	99.2%
CCC(=O)N[C@@H]1CC[C@H](C(=O)N(C)c2ccc(-c3nc4ccccc4o3)cc2)C1	cell-free assay, competition with immobilised ligand	1 µM	remaining binding	83%
Cn1c2c(c3ccc(Cl)c(Cl)c31)C(C#N)C1(CCN(C(=O)OC(C)(C)C)CC1)NC2=O (racemic)	thermal stability, DSF	10 µM	ΔTm	-0.8 °C
Oc1cccc(-c2nc(N3CCOCC3)c3oc4ncccc4c3n2)c1	enzyme activity, inhibitor	10 µM	remaining activity	100%
Cn1c2c(Cl)c(Cl)ccc2c2cn[nH]c(=O)c21	thermal stability, DSF	10 µM	ΔTm	0.1 °C
O=C(O)[C@H]1[C@H](Cn2nnc3ccccc3c2=O)CC[C@@H]1C(=O)c1ccc(OCCC2CCOCC2)cc1	cell-free assay, competition with immobilised ligand	1 µM	remaining binding	78%
CCCS(=O)(=O)Nc1ccc(F)c(C(=O)c2c[nH]c3ncc(-c4ccc(Cl)cc4)cc23)c1F	enzyme activity, inhibitor	1 µM	inhibition	< 10%
O=C(NS(=O)(=O)c1ccc(NCC2CCOCC2)c([N+](=O)[O-])c1)c1ccc(N2CCN(Cc3ccc(C(F)(F)F)cc3-c3ccc(Cl)cc3)CC2)cc1Oc1cnc2[nH]ccc2c1	cell-free assay, competition with immobilised ligand	1 µM	remaining binding	78%
Oc1cccc(-c2nc(N3CCOCC3)c3oc4ncccc4c3n2)c1	cell-free assay	0.5 µM	remaining signal	103%
O=C(N1CCS(=O)(=O)CC1)N1C[C@H](c2ccc(OC(F)(F)F)cc2)C[C@H](c2nc(C3CC3)no2)C1	cell-free assay, competition with immobilised ligand	1 µM	remaining binding	100%
CC/C(=N\NC(=O)NCc1cccc(O)c1)c1ccc(O)c(C)c1O	enzyme activity, inhibitor	0.1 µM	inhibition	0.5%
